This is an account of results in ChEMBL document CHEMBL1629604, “Targeting type III secretion in Yersinia pestis” (Antimicrob Agents Chemother, 2009).

Activity calls are given as the source filed them. The calls are words filed in the database; no cut-off is given here.

Series [1] deals with HeLa. Nature of the series: Inhibition pCD1 positive Yersinia pestis JG153 T3SS-mediated morphological changes in human HeLa cells after 3 hrs. The format is cell-based.
In series [2] the test system is Yersinia pestis. Nature of the series: Inhibition of T3SS-mediated YopD secretion in Yersinia pestis JG401 at up to 60 uM after 2 hrs by Western blotting. A general note: Immunoblotting shows a protein as a band on a membrane.
Series [3] concerns Yersinia pestis. Nature of the series: Inhibition of T3SS-mediated YopM secretion in Yersinia pestis JG401 t up to 60 uM after 2 hrs by Western blotting.
Series [4] has as its system Yersinia pestis. Nature of the series: (§1) Inhibition of T3SS-mediated YopH secretion in Yersinia pestis JG401 after 2 hrs by Western blotting.
Series [5] concerns Yersinia pestis. Nature of the series: Inhibition of translocation of YopE::Bla fusion from pMM85 expressing Yersinia pestis JG153 to human HeLa cells at 80 uM after 3 hrs by fluorescence microscopic analysis. Type of series: functional, organism-based.
Series [6] has as its system Yersinia pestis. Nature of the series: (§2) Inhibition of T3SS-mediated YopD secretion in Yersinia pestis JG401 after 2 hrs by Western blotting.
Series [7] relates to Yersinia pestis. Nature of the series: (§3) Inhibition of T3SS-mediated YopM secretion in Yersinia pestis JG401 after 2 hrs by Western blotting.
Another series deals with Escherichia coli. Nature of the series: Inhibition of T3SS-mediated Tir secretion in enteropathogenic Escherichia coli KC14 harboring pKC17 at after 2 hrs by Western blotting.
In series [8] the test system is Yersinia pestis. Nature of the series: Inhibition of T3SS-mediated YopD secretion in Yersinia pestis JG401 at 15 uM after 2 hrs by Western blotting.
Series [9] relates to Yersinia pestis. Nature of the series: Inhibition of translocation of YopE::Bla fusion from pMM85 expressing Yersinia pestis JG153 to human HeLa cells at 40 uM after 3 hrs by fluorescence microscopic analysis. Type of series: functional.
The test system of series [10] is HeLa. Nature of the series: Cytotoxicity against human HeLa cells assessed as LDH release up to 60 uM after 3 hrs. The format is cell-based. In a few lines: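 HeLa cells seeded 1 day before in DMEM with 3% heat-inactivated FBS, then exposed to compound up to 60 μM at 37°C for 2–3 h. LDH in supernatant measured by kit. 0.1% Triton X-100 lysis gave the maximum and untreated cells the baseline; % cytotoxicity was calculated relative to both. Mean of three independent assays.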

Series [11] has as its system HeLa. Nature of the series: Cytotoxicity against human HeLa cells assessed as cell detachment up to 60 uM after 3 hrs. Type of series: cell-based. In a few lines:
(§4)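 HeLa monolayers seeded 1 day before at 1×10^5 cells/well in DMEM with 3% heat-inactivated FBS. Compound applied, cells incubated 37°C for 3 h. Monolayer disruption scored by microscopy as rounding and as percentage of cells detached from the plate.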

The test system of series [12] is HeLa. Nature of the series: Cytotoxicity against human HeLa cells assessed as cell rounding up to 60 uM after 3 hrs. The format is cell-based. In a few lines: as §4
Series [13] concerns Yersinia pestis. Nature of the series: Toxicity in Yersinia pestis JG153 assessed as growth inhibition at 60 uM measured 6 mins intervals for 24 hrs. The format is organism-based.
Series [14] can be described thus: as §1.
Series [15] can be described thus: as §2.
Series [16] can be described thus: as §3.

Take `O=C(Nc1cccc(C2=NCCN2)c1)Nc1cccc(C2=NCCN2)c1`: the inhibition entry with HeLa [1] was “Dose-dependent effect”; with Yersinia pestis [4], “Dose-dependent effect”; with Yersinia pestis [6] it was “Dose-dependent effect”; in the series with Yersinia pestis [7], “Dose-dependent effect”; in the series with Escherichia coli (concentration not given here), 81%; with Yersinia pestis [8] it was 50%. In addition, the inhibition result in the series on Yersinia pestis [2] and in the series with Yersinia pestis [3] was “inactive” each time. Moreover, the inhibition entry with Yersinia pestis [5] was “Active”.
For the compound `O=C(Nc1cccc(C2=NCCN2)c1)Nc1cccc(C2=NCCN2)c1` [IMIDOCARB DIPROPIONATE], in the series on Yersinia pestis [9], the inhibition at 40 µM turned out to be 50%.
`Cc1ccc(-c2nn(-c3ccccc3)cc2C2CC(c3cccs3)=NN2C(=O)CCCC(=O)O)cc1` (stereo unspecified): the inhibition result in the series on HeLa [1], in the series on Yersinia pestis [4], with Yersinia pestis [6] and in the series on Yersinia pestis [7] was “Dose-dependent effect” in each case. Besides, the Activity entry in the series with HeLa [10], in the series with HeLa [11], in the series on HeLa [12] and in the series with Yersinia pestis [13] was “Non-toxic” in each case. Also, the inhibition result with Yersinia pestis [5] is “inactive”. For the same compound, the INCC50 entry in the series on Escherichia coli was “inactive”.
With `Cc1cc(O)ccc1Sc1ccc(O)cc1C`, the IC50 in series [14], in series [15] and in [16] was 10 µM throughout. Moreover, the inhibition result in the series with Yersinia pestis [4], in the series with Yersinia pestis [6] and in the series with Yersinia pestis [7] was “Dose-dependent effect” in each case. The Activity result is on record as “Toxic” in the series with HeLa [10], “Toxic” in the series with HeLa [11], “Toxic” with HeLa [12] and “Non-toxic” in the series with Yersinia pestis [13]. For the same compound, the inhibition entry in the series on Escherichia coli is “inactive”.
`O=C(N/N=C/c1cc(Br)cc(Br)c1O)c1ccc([N+](=O)[O-])cc1`: the Activity entry in the series with Yersinia pestis [13] was “Toxic”.
As to `Cc1ccc(CSc2nc(C(=O)O)ccc2C#N)cc1`, the inhibition entry is “Dose-dependent effect” in the series with HeLa [1]; “Dose-dependent effect” in the series on Yersinia pestis [4]; “Dose-dependent effect” in the series with Yersinia pestis [6]; “Dose-dependent effect” with Yersinia pestis [7]; 96% in the series on Escherichia coli (concentration not given here). Moreover, the Activity entry with HeLa [10], with HeLa [11], in the series on HeLa [12] and in the series on Yersinia pestis [13] was “Non-toxic” in each case. In the series with Yersinia pestis [5], the inhibition result is “inactive”.
As for `O=C(Nc1cccc(C2=NCCN2)c1)Nc1cccc(C2=NCCN2)c1` [IMIDOCARB], the Activity entry in the series on HeLa [10], in the series on HeLa [11], in the series on HeLa [12] and in the series with Yersinia pestis [13] was “Non-toxic” in each case.

One may read the inhibition as the change of the read-out against control, counted positive when it falls. A word on the IC50: it is the point on the concentration scale where inhibition reaches its midpoint.
